Test results taken from ChEMBL document CHEMBL3259662 (ACS Med Chem Lett, 2014).
Values after ≈ are worked out from the molar mass of the structure shown. Active and inactive are the calls of the source. The rule behind the calls is not given here.

Key:
[1] = Selectivity index, ratio of cytotoxicity for human KB cells to IC50 for Cryptococcus neoformans ATCC 90113; assay type: toxicity, cell-based; details: read-out: Selectivity Index
Aspergillus fumigatus = test: Antifungal activity against Aspergillus fumigatus by CLSI method; assay type: functional, organism-based
Candida albicans = test: Antifungal activity against Candida albicans by CLSI method; assay type: functional, organism-based
Pichia kudriavzevii = test: Antifungal activity against Candida krusei by CLSI method; assay type: functional, organism-based
[2] = Selectivity index, ratio of cytotoxicity for human SK-MEL cells to IC50 for Cryptococcus neoformans ATCC 90113; assay type: toxicity, cell-based; details: read-out: Selectivity Index
LLC-PK1 = test: Cytotoxicity against pig LLC-PK1 cells assessed as cell viability after 48 hrs by neutral red uptake assay; assay type: cell-based, Sus scrofa; details: llc-pk1, 48 h
Method in brief: (§1)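 Neutral red uptake assay in human cancer lines SK-MEL, KB, BT-549 and SK-OV-3 and in noncancerous mammalian kidney cells VERO and LLC-PK1. The highest tested concentration was 10 μg/mL.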

Lipid bilayer = test: Binding affinity to small unilamellar vesicles assessed as destruction of membrane by transmission electron microscopy
Method in brief: (§2)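 Small unilamellar vesicles were made by a literature method, either EYPC/EYPG or EYPC/cholesterol, and incubated with or without peptide. Samples were deposited on carbon-coated copper grids, negatively stained with 2% (w/v) phosphotungstic acid and imaged by TEM to judge vesicle integrity and morphology.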

[3] = Binding affinity to EYPC/cholesterol by transmission electron microscopy; method in brief: as §2
SK-OV-3 = test: Cytotoxicity against human SKOV3 cells assessed as cell viability after 48 hrs by neutral red uptake assay; assay type: cell-based; details: sk-ov-3, 48 h; method in brief: as §1
BT-549 = test: Cytotoxicity against human BT549 cells assessed as cell viability after 48 hrs by neutral red uptake assay; assay type: cell-based; details: bt-549, 48 h; method in brief: as §1
[4] = Selectivity index, ratio of cytotoxicity for pig LLC-PK1 cells to IC50 for Cryptococcus neoformans ATCC 90113; assay type: toxicity, cell-based; details: read-out: Selectivity Index
[5] = Binding affinity to EYPC/EYPG assessed as disruption of SUVs integrity by transmission electron microscopy; method in brief: as §2
Cryptococcus neoformans [6] = test: Antifungal activity against Cryptococcus neoformans ATCC 90113 after 70 to 74 hrs by CLSI method; assay type: functional, organism-based; details: for IC50 / MIC: Cryptococcus neoformans, ATCC 90113
Method in brief: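 Growth inhibition of C. neoformans per the CLSI protocol. […] MIC is the lowest test concentration with no detectable growth. MFC is the lowest concentration killing 100% of the organism.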

KB = test: Cytotoxicity against human KB cells assessed as cell viability after 48 hrs by neutral red uptake assay; assay type: cell-based; method in brief: as §1
Escherichia coli = test: Antibacterial activity against Escherichia coli ATCC 35218 after 16 to 20 hrs by CLSI method; assay type: functional, organism-based
[7] = Selectivity index, ratio of cytotoxicity for human BT549 cells to IC50 for Cryptococcus neoformans ATCC 90113; assay type: toxicity, cell-based, BT-549; details: read-out: Selectivity Index
Nakaseomyces glabratus = test: Antifungal activity against Candida glabrata by CLSI method; assay type: functional, organism-based
Cryptococcus neoformans [8] = test: Ratio of amphotericin B MFC to compound MFC for Cryptococcus neoformans ATCC 90113 after 70 to 74 hrs by CLSI method; assay type: functional
SK-MEL = test: Cytotoxicity against human SK-MEL cells assessed as cell viability after 48 hrs by neutral red uptake assay; assay type: cell-based; method in brief: as §1
[9] = Selectivity index, ratio of cytotoxicity for African green monkey Vero cells to IC50 for Cryptococcus neoformans ATCC 90113; assay type: toxicity, cell-based; details: read-out: Selectivity Index
Vero = test: Cytotoxicity against African green monkey Vero cells assessed as cell viability after 48 hrs by neutral red uptake assay; assay type: cell-based; details: chlorocebus sabaeus; method in brief: as §1
[10] = Selectivity index, ratio of cytotoxicity for human SKOV3 cells to IC50 for Cryptococcus neoformans ATCC 90113; assay type: toxicity, cell-based, SK-OV-3; details: read-out: Selectivity Index
Staphylococcus aureus [11] = test: Antibacterial activity against methicillin-resistant Staphylococcus aureus ATCC 33591 after 16 to 20 hrs by CLSI method; assay type: functional, organism-based
Staphylococcus aureus [12] = test: Antibacterial activity against Staphylococcus aureus ATCC 29213 by CLSI method; assay type: functional, organism-based
[13] = Retention time of the compound by reverse phase HPLC analysis; assay type: physicochemical
Method in brief: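 Reverse-phase HPLC on a C-18 column (25 cm × 4.6 mm, 5 μM) at 1 mL/min over 40 min. The gradient ran 85−5% with A = 0.1% TFA in H2O and B = 0.1% TFA in CH3CN. Detection was at 220 nm.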

Cryptococcus neoformans [14] = test: Antifungal activity against Cryptococcus neoformans ATCC 90113 at 20 ug/ml after 70 to 74 hrs by CLSI method; assay type: functional, organism-based
Method in brief: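 C. neoformans screened per the CLSI protocol at the highest tested concentration of 20 μg/mL. Compounds showing no activity at this level were scored not active.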

[15] = Staphylococcus aureus, ATCC 33591
[16] = Staphylococcus aureus, ATCC 33591, read-out: IC50

Row | SMILES | selectivity ratio [1] | Activity (Aspergillus fumigatus) | Activity (Candida albicans) | Activity (Pichia kudriavzevii) | selectivity ratio [2] | Activity (LLC-PK1) | Activity (SK-OV-3) | Activity (BT-549) | selectivity ratio [4] | MFC100 (Cryptococcus neoformans [6]) | IC50 (Cryptococcus neoformans [6]) | MIC (Cryptococcus neoformans [6]) | Activity (KB) | Activity (Escherichia coli) | selectivity ratio [7] | Activity (Nakaseomyces glabratus) | Activity (SK-MEL) | selectivity ratio [9] | Activity (Vero) | selectivity ratio [10] | further results
1 | CC(C)(C)c1ccc(-c2nc(C[C@H](NC(=O)[C@@H](N)CCCNC(=N)N)C(=O)N[C@@H](CCCNC(=N)N)C(=O)NCc3ccccc3)c[nH]2)cc1 | > 143 | inactive | inactive | inactive | > 143 | > 10 µg/mL | > 10 µg/mL | > 10 µg/mL | > 143 | 0.16 µg/mL (≈ 0.232 µM) | 0.07 µg/mL (≈ 0.102 µM) | 0.16 µg/mL (≈ 0.232 µM) | > 10 µg/mL | inactive | > 143 | inactive | > 10 µg/mL | > 143 | > 10 µg/mL | > 143 | Activity (Lipid bilayer): Active; Activity [3]: inactive; Activity [5]: Active; Ratio (Cryptococcus neoformans [8]): 8
2 | CC(C)(C)OC(=O)N[C@@H](CCCNC(=N)N)C(=O)N[C@@H](Cc1c[nH]c(-c2ccc(C(C)(C)C)cc2)n1)C(=O)N[C@@H](CCCNC(=N)N)C(=O)NCc1ccccc1 | > 55.6 | inactive | inactive | inactive | > 55.6 | > 10 µg/mL | > 10 µg/mL | > 10 µg/mL | > 55.6 | 0.63 µg/mL (≈ 0.798 µM) | 0.18 µg/mL (≈ 0.228 µM) | 0.63 µg/mL (≈ 0.798 µM) | > 10 µg/mL | inactive | > 55.6 | inactive | > 10 µg/mL | > 55.6 | > 10 µg/mL | > 55.6 | MBC100 (Staphylococcus aureus [11]): inactive; MIC (Staphylococcus aureus [11]; [15]): 20 µg/mL (≈ 25.3 µM); IC50 (Staphylococcus aureus [11]; [16]): 11.5 µg/mL (≈ 14.6 µM); IC50 (Staphylococcus aureus [12]): 12.5 µg/mL (≈ 15.9 µM); MBC100 (Staphylococcus aureus [12]): inactive; MIC (Staphylococcus aureus [12]): 20 µg/mL (≈ 25.3 µM); Retention_time [13]: 24.41 min; Ratio (Cryptococcus neoformans [8]): 2
3 | COc1ccc(-c2nc(C[C@H](NC(=O)[C@@H](N)CCCNC(=N)N)C(=O)N[C@@H](CCCNC(=N)N)C(=O)NCc3ccccc3)c[nH]2)cc1 | > 23.3 | inactive | inactive | inactive | > 23.3 | > 10 µg/mL | > 10 µg/mL | > 10 µg/mL | > 23.3 | 0.63 µg/mL (≈ 0.951 µM) | 0.43 µg/mL (≈ 0.649 µM) | 0.63 µg/mL (≈ 0.951 µM) | > 10 µg/mL | inactive | > 23.3 | inactive | > 10 µg/mL | > 23.3 | > 10 µg/mL | > 23.3 | Ratio (Cryptococcus neoformans [8]): 2
4 | CC(C)(C)OC(=O)N[C@@H](CCCNC(=N)N)C(=O)N[C@@H](Cc1c[nH]c(-c2ccc(-c3ccccc3)cc2)n1)C(=O)N[C@@H](CCCNC(=N)N)C(=O)NCc1ccccc1 | > 50 | inactive | inactive | inactive | > 50 | > 10 µg/mL | > 10 µg/mL | > 10 µg/mL | > 50 | 0.31 µg/mL (≈ 0.383 µM) | 0.2 µg/mL (≈ 0.247 µM) | 0.31 µg/mL (≈ 0.383 µM) | > 10 µg/mL | inactive | > 50 | inactive | > 10 µg/mL | > 50 | > 10 µg/mL | > 50 | MBC100 (Staphylococcus aureus [11]): 20 µg/mL (≈ 24.7 µM); MIC (Staphylococcus aureus [11]; [15]): 20 µg/mL (≈ 24.7 µM); IC50 (Staphylococcus aureus [11]; [16]): 10.8 µg/mL (≈ 13.3 µM); IC50 (Staphylococcus aureus [12]): 6.88 µg/mL (≈ 8.5 µM); MBC100 (Staphylococcus aureus [12]): inactive; MIC (Staphylococcus aureus [12]): 20 µg/mL (≈ 24.7 µM); Retention_time [13]: 24.04 min; Ratio (Cryptococcus neoformans [8]): 4
5 | COC(=O)[C@H](CCCNC(=N)N)NC(=O)[C@H](Cc1c[nH]c(-c2ccc(C)cc2)n1)NC(=O)[C@H](CCCNC(=N)N)NC(=O)OC(C)(C)C | > 1 | inactive | inactive | inactive | > 1 | > 10 µg/mL | > 10 µg/mL | > 10 µg/mL | > 1 |  | 9.71 µg/mL (≈ 14.5 µM) |  | > 10 µg/mL | inactive | > 1 | inactive | > 10 µg/mL | > 1 | > 10 µg/mL | > 1 | Retention_time [13]: 14.76 min; Activity (Cryptococcus neoformans [14]): inactive
6 | N=C(N)NCCC[C@H](NC(=O)[C@H](Cc1c[nH]c(-c2ccc(-c3ccccc3)cc2)n1)NC(=O)[C@@H](N)CCCNC(=N)N)C(=O)NCc1ccccc1 | > 100 | inactive | inactive | inactive | > 100 | > 10 µg/mL | > 10 µg/mL | > 10 µg/mL | > 100 | 0.16 µg/mL (≈ 0.226 µM) | 0.1 µg/mL (≈ 0.141 µM) | 0.16 µg/mL (≈ 0.226 µM) | > 10 µg/mL | inactive | > 100 | inactive | > 10 µg/mL | > 100 | > 10 µg/mL | > 100 | IC50 (Staphylococcus aureus [11]): Not Active; MBC100 (Staphylococcus aureus [11]): inactive; MIC (Staphylococcus aureus [11]): inactive; IC50 (Staphylococcus aureus [12]): 15.4 µg/mL (≈ 21.7 µM); MBC100 (Staphylococcus aureus [12]): inactive; MIC (Staphylococcus aureus [12]): inactive; Ratio (Cryptococcus neoformans [8]): 8
